Article PMC6923798 (Bioorganic chemistry, 2018)
Read-outs that look alike come from different tables or passages of the source.

Columns and labels:
[1] = system: full NCI panel of 60 cell lines; assay: NCI in vitro one dose anticancer assay; format: cell-based, human; conditions: 48 h; for inhibition at 10 µM: Homo sapiens, 60 cell, read-out: Mean growth inhibition %
Procedure, shortened: (§1)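 NCI protocol. Test compound added once at 10−5 M to ~60 human tumour lines from nine subpanels. Incubated 48 h at 37 °C, 5% CO2, 95% air, 100% relative humidity. Endpoint by sulforhodamine B protein staining with spectrophotometric absorbance. Growth of treated cells reported as percent of untreated cells.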

[2] = system: K-562; assay: MTT anti-proliferative assay; format: cell-based, human; conditions: read-out: IC50 ± SD, K-562
[3] = system: KG-1a; assay: MTT anti-proliferative assay; format: cell-based, human; conditions: read-out: IC50 ± SD, KG-1a
[4] = system: Jurkat; assay: MTT anti-proliferative assay; format: cell-based, human; conditions: read-out: IC50 ± SD, Jurkat
[5] = biological target: EGFR (Homo sapiens, UniProt P00533); assay: EGFR kinase assay; format: biochemical
Chain of EGFR (P00533 25-1210): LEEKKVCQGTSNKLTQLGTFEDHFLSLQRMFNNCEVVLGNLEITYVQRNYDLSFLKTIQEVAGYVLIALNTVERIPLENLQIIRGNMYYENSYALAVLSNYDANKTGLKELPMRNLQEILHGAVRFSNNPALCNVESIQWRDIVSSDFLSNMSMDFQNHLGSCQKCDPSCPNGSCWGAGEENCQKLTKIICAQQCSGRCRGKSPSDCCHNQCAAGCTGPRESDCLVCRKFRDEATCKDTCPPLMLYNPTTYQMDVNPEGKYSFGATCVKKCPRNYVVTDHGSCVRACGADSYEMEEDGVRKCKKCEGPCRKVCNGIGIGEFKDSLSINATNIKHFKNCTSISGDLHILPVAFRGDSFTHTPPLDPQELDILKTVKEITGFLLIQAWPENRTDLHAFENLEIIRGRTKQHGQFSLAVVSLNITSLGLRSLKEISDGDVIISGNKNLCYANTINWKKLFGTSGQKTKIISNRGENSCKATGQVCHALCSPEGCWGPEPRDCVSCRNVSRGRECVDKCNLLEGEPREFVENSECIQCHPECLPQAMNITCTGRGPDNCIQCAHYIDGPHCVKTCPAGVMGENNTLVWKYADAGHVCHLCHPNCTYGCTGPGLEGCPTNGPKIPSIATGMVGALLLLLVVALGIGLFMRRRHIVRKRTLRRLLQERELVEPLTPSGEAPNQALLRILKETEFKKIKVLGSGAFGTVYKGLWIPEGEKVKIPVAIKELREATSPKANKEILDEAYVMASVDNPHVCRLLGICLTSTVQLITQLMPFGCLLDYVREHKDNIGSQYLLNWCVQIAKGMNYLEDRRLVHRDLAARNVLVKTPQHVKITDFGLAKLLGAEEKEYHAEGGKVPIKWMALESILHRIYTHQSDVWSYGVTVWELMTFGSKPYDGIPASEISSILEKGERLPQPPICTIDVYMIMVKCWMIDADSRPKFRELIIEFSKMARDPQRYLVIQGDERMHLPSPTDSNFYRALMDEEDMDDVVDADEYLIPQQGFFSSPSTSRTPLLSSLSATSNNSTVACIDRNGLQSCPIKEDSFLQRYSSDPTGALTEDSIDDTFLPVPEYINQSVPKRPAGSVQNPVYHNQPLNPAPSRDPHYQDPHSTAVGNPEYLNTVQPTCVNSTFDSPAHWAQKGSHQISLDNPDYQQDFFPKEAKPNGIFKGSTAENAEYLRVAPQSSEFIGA

[6] = biological target: c-Src (Homo sapiens, UniProt P12931); assay: Src kinase assay; format: biochemical
Chain of c-Src (P12931 whole entry): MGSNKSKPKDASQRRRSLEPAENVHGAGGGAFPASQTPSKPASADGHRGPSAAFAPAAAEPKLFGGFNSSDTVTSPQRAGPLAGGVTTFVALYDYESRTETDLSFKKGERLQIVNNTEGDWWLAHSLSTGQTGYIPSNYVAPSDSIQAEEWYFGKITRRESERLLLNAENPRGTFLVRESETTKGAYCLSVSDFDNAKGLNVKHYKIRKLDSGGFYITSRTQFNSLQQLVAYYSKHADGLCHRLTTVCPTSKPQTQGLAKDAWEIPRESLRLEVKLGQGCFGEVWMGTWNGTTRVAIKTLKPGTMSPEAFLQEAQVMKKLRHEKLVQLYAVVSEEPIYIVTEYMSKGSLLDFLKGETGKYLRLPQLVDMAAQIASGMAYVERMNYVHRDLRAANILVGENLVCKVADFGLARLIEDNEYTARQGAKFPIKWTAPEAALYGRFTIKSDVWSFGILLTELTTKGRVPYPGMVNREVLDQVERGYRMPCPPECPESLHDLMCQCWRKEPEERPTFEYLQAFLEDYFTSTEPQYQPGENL

[7] = system: STAT3; assay: STAT3 activation assay; format: cell-based, human; conditions: K-562 cells, 10 μM, 24 h, nuclear extracts
Procedure, shortened: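 K562 cells seeded overnight in 10 cm plates, then given vehicle, test compound (10 μM) or WP1066 (positive control) for 24 h. Nuclear fractions extracted by kit. STAT3 activation measured in nuclear extracts by TransAM STAT3 ELISA per manufacturer. Mean ± SD of three independent experiments, each in triplicate.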

[8] = system: RPMI-8226 cell line; assay: NCI in vitro one dose anticancer assay; format: cell-based; conditions: Homo sapiens, RPMI-8226, 48 h, read-out: % growth inhibition
Procedure, shortened: as §1

[9] = system: SR cell line; assay: NCI in vitro one dose anticancer assay; format: cell-based; conditions: Homo sapiens, 48 h, read-out: % growth inhibition
Procedure, shortened: as §1

[10] = system: IL-6; assay: IL-6 ELISA in K-562 cells; format: cell-based, human; conditions: Homo sapiens, K562, 24 h, read-out: IL-6 protein levels (% of control)
Procedure, shortened: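 K-562 cells exposed 24 h to vehicle (DMSO), test compound at 10 μM or dexamethasone (positive control). IL-6 secreted into cell-free supernatant quantified by human IL-6 ELISA kit. Expressed as % of vehicle control, mean ± SD of three independent experiments, each in triplicate. Time course: in 12-well plates, medium changed when compound (10 μM) added, and media sampled at 0, 1, 4, 8, 12, 24, 48 h.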

[11] = system: K-562 cell line; assay: NCI in vitro one dose anticancer assay; format: cell-based; conditions: Homo sapiens, K562, 48 h, read-out: % growth inhibition
Procedure, shortened: as §1

[12] = system: MOLT-4 cell line; assay: NCI in vitro one dose anticancer assay; format: cell-based; conditions: Homo sapiens, MOLT-4, 48 h, read-out: % growth inhibition
Procedure, shortened: as §1

SMILES	Mean growth inhibition % ([1]; 10 μM, SRB, mean over NCI 60 cell line panel) [%]	IC50 ([2]; MTT, 24 h treatment) [µM]	IC50 ([3]; MTT, 24 h treatment) [µM]	IC50 ([4]; MTT, 24 h treatment) [µM]	IC50 ([5]; read-out: EGFR (IC50 μM), PGT substrate, ATP 50 μM) [µM]	IC50 ([6]; read-out: Src (IC50 μM), PGT substrate, ATP 50 μM) [µM]	inhibition of STAT3 activation [7]	inhibition at 10 µM [8] [%]	inhibition at 10 µM [9] [%]	IC50 ([2]; Homo sapiens, K562, 24 h) [µM]	IC50 ([3]; Homo sapiens, KG-1a, 24 h) [µM]	IC50 ([4]; Homo sapiens, Jurkat, 24 h) [µM]	IC50 [5] [µM]	IC50 [6] [µM]	activity at 10 µM [10] [%]	inhibition at 10 µM [1] [%]	inhibition at 10 µM [11] [%]	inhibition at 10 µM [12] [%]
O=C(CSc1nnc(-c2ccccc2)o1)Nc1ccc(C(=O)C=Cc2ccccc2)cc1 [Compound 8a, N-(4-(3-Phenyl)acryloyl)phenyl-2-((5-phenyl-1,3,4-oxadiazol-2-yl)thio)-acetamide]	37.77	7.21 ± 0.35	8.85 ± 0.22	8.47 ± 1.03	1.23 ± 0.25	4.5 ± 1.2	most effective	–	–	–	–	–	–	–	–	–	–	–
O=C(CSc1nnc(-c2ccc(Cl)cc2)o1)Nc1ccc(C(=O)C=Cc2ccccc2)cc1 [Compound 8e, 2-((5-(4-Chlorophenyl)-1,3,4-oxadiazol-2-yl)thio)-N-(4-cinnamoylphenyl)acetamide]	–	–	–	–	–	–	–	31.3 to 144	32.9 to 160	93.3 ± 5.21	> 100	> 100	59.4 ± 5.63	74.4 ± 3.6	82 to 98	–	–	–
COc1ccc(-c2nnc(SCC(=O)Nc3ccc(C(=O)C=Cc4cc(OC)c(OC)c(OC)c4)cc3)o2)cc1 [Compound 8n, 2-(5-(4-Methoxyphenyl)-1,3,4-oxadiazol-2-ylthio)-N-(4-(3-(3,4,5-tri-methoxyphenyl)acryloyl)phenyl)acetamide]	–	–	–	–	–	–	most effective	–	32.9 to 160	10.2 ± 0.94	16 ± 0.96	13.15 ± 0.08	2.35 ± 0.95	6.24 ± 0.86	20 to 23	27.3	35.8 to 152	–
COc1ccc(-c2nnc(SCC(=O)Nc3ccc(C(=O)C=Cc4ccc(Cl)cc4)cc3)o2)cc1OC [Compound 8p, N-(4-(3-(4-chlorophenyl)acryloyl)phenyl)-2-((5-(3,4-dimethoxyphenyl)-1,3,4-oxadiazol-2-yl)thio)acetamide]	–	–	–	–	–	–	moderate activities	31.3 to 144	32.9 to 160	16.1 ± 1.08	22.5 ± 1.07	17.2 ± 0.79	13.3 ± 0.65	13.7 ± 0.89	30 to 75	28.2	–	31.9 to 108
COc1ccc(-c2nnc(SCC(=O)Nc3ccc(C(=O)C=Cc4cc(OC)c(OC)c(OC)c4)cc3)o2)cc1OC [Compound 8s, 2-((5-(3,4-Dimethoxyphenyl)-1,3,4-oxadiazol-2-yl)thio)-N-(4-(3-(3,4,5-trimethoxyphenyl)acryloyl)phenyl)acetamide]	–	–	–	–	–	–	moderate activities	31.3 to 144	32.9 to 160	15.1 ± 0.25	32.1 ± 0.64	25.1 ± 0.45	12.3 ± 0.8	15.3 ± 1.25	30 to 75	–	35.8 to 152	–
COc1cc(C=CC(=O)c2ccc(NC(=O)CSc3nnc(-c4cc(OC)c(OC)c(OC)c4)o3)cc2)cc(OC)c1OC [Compound 8x, 2-((5-(3,4,5-Trimethoxyphenyl)-1,3,4-oxadiazol-2-yl)thio)-N-(4-(3-(3,4,5-trimethoxyphenyl)acryloyl)phenyl)acetamide]	–	–	–	–	–	–	moderate activities	31.3 to 144	32.9 to 160	62.1 ± 3.07	71.5 ± 1.18	69.17 ± 0.15	20.5 ± 1.35	35.1 ± 3.26	30 to 75	–	–	–
